Experimental findings from ChEMBL document CHEMBL3351532, “In vitro antiplasmodial and cytotoxic activities of asymmetrical pyridinium derivatives” (Eur J Med Chem, 2014) are described below.

In one data set the test system is Plasmodium falciparum. Description: Antiplasmodial activity against Plasmodium falciparum 3D7 infected in human erythrocytes assessed as parasite growth inhibition after 72 hrs by SYBR Green I dye based fluorescence assay. The format is functional, organism-based. The note with it: 3D7, 72 h. Summed up: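 P. falciparum 3D7, sorbitol-synchronized, in O+ human erythrocytes at 5% hematocrit and 0.5% parasitemia. Medium: RPMI 1640 with 2% human serum, 0.5% Albumax II and 0.2% NaHCO3, at 37 °C in 5% CO2. Triplicate serial dilutions, 0.001% final DMSO, 80 nM chloroquine as positive control, 72 h. SYBR Green I lysis for 1 h in the dark (ex 485/em 530 nm). IC50 by nonlinear regression of counts against log concentration.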

The nature of data set [1]: Cytotoxicity against rat L6 cells after 72 hrs by alamar blue assay. It counts as cell-based. The essentials: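 Rat L6 skeletal myoblasts plated at 50,000 cells/well in RPMI 1640 with L-glutamine and 10% FBS, left to adhere 3 h, then exposed to serial dilutions for 72 h. Alamar Blue added for 2 h at 37 °C, fluorescence read at ex 536/em 588 nm. TC50 taken as the concentration halving fluorescence relative to inhibitor-free wells.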

Data set [2] is described as follows: Selectivity index, ratio of CC50 for rat L6 cells to IC50 for Plasmodium falciparum 3D7. It counts as functional.

The structures appear in SMILES notation.

Turning to `CN(C)c1cc[n+](Cc2ccc(Cn3cnc4c(N)ncnc43)cc2)cc1`, in the data set with Plasmodium falciparum, the IC50 is 14300 nM.

`Nc1ncnc2c1ncn2Cc1ccc(C[n+]2ccc(N3CCCC3)cc2)cc1`: in the data set on Plasmodium falciparum, the IC50 stood at 6430 nM.

For `CN(C)c1cc[n+](Cc2ccc(-c3ccc(Cn4cnc5c(N)ncnc54)cc3)cc2)cc1`, in the data set on Plasmodium falciparum, the IC50 was determined as 4840 nM.

Take `Nc1ncnc2c1ncn2Cc1ccc(-c2ccc(C[n+]3ccc(N4CCCC4)cc3)cc2)cc1`: in the data set on Plasmodium falciparum, the IC50 was found to be 191 nM.

On to `CN(C)c1cc[n+](Cc2ccc(CCc3ccc(Cn4cnc5c(N)ncnc54)cc3)cc2)cc1`, for which the IC50 in the data set with Plasmodium falciparum came out at 191 nM.

In the case of `Nc1ncnc2c1ncn2Cc1ccc(CCc2ccc(C[n+]3ccc(N4CCCC4)cc3)cc2)cc1`, the IC50 in the data set on Plasmodium falciparum is 93 nM.

Take `CN(C)c1cc[n+](Cc2ccc(CCCCc3ccc(Cn4cnc5c(N)ncnc54)cc3)cc2)cc1`: the IC50 in the data set with Plasmodium falciparum amounted to 162 nM.

Take `Nc1ncnc2c1ncn2Cc1ccc(CCCCc2ccc(C[n+]3ccc(N4CCCC4)cc3)cc2)cc1`: the IC50 in the data set on Plasmodium falciparum was determined as 460 nM.

`CN(C)c1cc[n+](Cc2ccc(Cn3cnc(N)c4ncnc3-4)cc2)cc1`: the IC50 in the data set on Plasmodium falciparum is greater than 22700 nM.

As to `CN(C)c1cc[n+](Cc2ccc(-c3ccc(Cn4cnc(N)c5ncnc4-5)cc3)cc2)cc1`, the IC50 with Plasmodium falciparum was 949 nM.

With `Nc1ncn(Cc2ccc(CCc3ccc(C[n+]4ccc(N5CCCC5)cc4)cc3)cc2)c2ncnc1-2`, the IC50 with Plasmodium falciparum worked out at 210 nM.

For the compound `CN(C)c1cc[n+](Cc2ccc(CCCCc3ccc(Cn4cnc(N)c5ncnc4-5)cc3)cc2)cc1`, the IC50 in the data set on Plasmodium falciparum worked out at 930 nM.

Take `Nc1ncn(Cc2ccc(CCCCc3ccc(C[n+]4ccc(N5CCCC5)cc4)cc3)cc2)c2ncnc1-2`: the IC50 with Plasmodium falciparum was 84 nM.

Turning to `CN(C)c1cc[n+](Cc2ccc(C[n+]3ccc(N4CCCC4)cc3)cc2)cc1`, the IC50 in the data set with Plasmodium falciparum was determined as 94 nM.

On to `CN(C)c1cc[n+](Cc2ccc(-c3ccc(C[n+]4ccc(N5CCCC5)cc4)cc3)cc2)cc1.[Br-].[Br-]`, for which, in data set [1], the CC50 at 72 h is 5.1 µg/mL. Also, the “Ratio CC50/IC50” value in data set [2] was 3187.5. The IC50 with Plasmodium falciparum was determined as 3 nM.

Take `CN(C)c1cc[n+](Cc2ccc(CCc3ccc(C[n+]4ccc(N5CCCC5)cc4)cc3)cc2)cc1.[Br-].[Br-]`: the midpoint of cytotoxicity in data set [1], the CC50 at 72 h, lay at 0.123 µg/mL. In data set [2], the “Ratio CC50/IC50” value stood at 58.6. Besides, the IC50 with Plasmodium falciparum stood at 3 nM.

Compound `CN(C)c1cc[n+](Cc2ccc(CCCCc3ccc(C[n+]4ccc(N5CCCC5)cc4)cc3)cc2)cc1.[Br-].[Br-]` registered a CC50 at 72 h in data set [1] of 0.012 µg/mL. Moreover, the “Ratio CC50/IC50” value in data set [2] is recorded as 8.6. In the data set on Plasmodium falciparum, the IC50 was 2 nM.

As for `CN(c1ccc(Cl)cc1)c1cc[n+](Cc2ccc(C[n+]3ccc(N4CCCC4)cc3)cc2)cc1`, the IC50 in the data set on Plasmodium falciparum is 92 nM.

Regarding `CN(c1ccc(Cl)cc1)c1cc[n+](Cc2ccc(-c3ccc(C[n+]4ccc(N5CCCC5)cc4)cc3)cc2)cc1`, in the data set on Plasmodium falciparum, the IC50 was 38 nM.

With `CN(c1ccc(Cl)cc1)c1cc[n+](Cc2ccc(CCc3ccc(C[n+]4ccc(N5CCCC5)cc4)cc3)cc2)cc1`, in the data set on Plasmodium falciparum, the IC50 stood at 31 nM.

Take `CN(c1ccc(Cl)cc1)c1cc[n+](Cc2ccc(CCCCc3ccc(C[n+]4ccc(N5CCCC5)cc4)cc3)cc2)cc1`: in the data set on Plasmodium falciparum, the IC50 is 37 nM.

Turning to `CN(C)c1cc[n+](Cc2ccc(C[n+]3ccc(N(C)c4ccc(Cl)cc4)cc3)cc2)cc1`, the IC50 in the data set on Plasmodium falciparum turned out to be 66 nM.

In data set [1], `CN(C)c1cc[n+](Cc2ccc(-c3ccc(C[n+]4ccc(N(C)c5ccc(Cl)cc5)cc4)cc3)cc2)cc1.[Br-].[Br-]` registered a CC50 at 72 h of 0.122 µg/mL. Further, the “Ratio CC50/IC50” value in data set [2] is on record as 24.4. Besides, the IC50 in the data set with Plasmodium falciparum was determined as 7 nM.

Turning to `CN(C)c1cc[n+](Cc2ccc(CCc3ccc(C[n+]4ccc(N(C)c5ccc(Cl)cc5)cc4)cc3)cc2)cc1.[Br-].[Br-]`, the midpoint of cytotoxicity in data set [1], the CC50 at 72 h, lay at 0.1 µg/mL. In addition, in data set [2], the “Ratio CC50/IC50” value was 28.6. Further, the IC50 in the data set on Plasmodium falciparum turned out to be 5 nM.

On to `CN(C)c1cc[n+](Cc2ccc(CCCCc3ccc(C[n+]4ccc(N(C)c5ccc(Cl)cc5)cc4)cc3)cc2)cc1`, for which the IC50 in the data set on Plasmodium falciparum is 45 nM.

For the compound `CN(C)c1cc[n+](Cc2ccc(Cn3cnc4c(SCc5ccccc5)ncnc43)cc2)cc1`, in the data set on Plasmodium falciparum, the IC50 came to 122 nM.

Regarding `c1ccc(CSc2ncnc3c2ncn3Cc2ccc(C[n+]3ccc(N4CCCC4)cc3)cc2)cc1`, the IC50 with Plasmodium falciparum was 411 nM.

With `CN(C)c1cc[n+](Cc2ccc(-c3ccc(Cn4cnc5c(SCc6ccccc6)ncnc54)cc3)cc2)cc1`, the IC50 in the data set with Plasmodium falciparum turned out to be 3220 nM.

Consider `c1ccc(CSc2ncnc3c2ncn3Cc2ccc(-c3ccc(C[n+]4ccc(N5CCCC5)cc4)cc3)cc2)cc1`, for which the IC50 with Plasmodium falciparum was 119 nM.

As to `CN(C)c1cc[n+](Cc2ccc(CCc3ccc(Cn4cnc5c(SCc6ccccc6)ncnc54)cc3)cc2)cc1`, the IC50 with Plasmodium falciparum stood at 92 nM.

Turning to `c1ccc(CSc2ncnc3c2ncn3Cc2ccc(CCc3ccc(C[n+]4ccc(N5CCCC5)cc4)cc3)cc2)cc1`, the IC50 in the data set on Plasmodium falciparum is 149 nM.

Regarding `CN(C)c1cc[n+](Cc2ccc(CCCCc3ccc(Cn4cnc5c(SCc6ccccc6)ncnc54)cc3)cc2)cc1`, in the data set with Plasmodium falciparum, the IC50 amounted to 500 nM.

As for `c1ccc(CSc2ncnc3c2ncn3Cc2ccc(CCCCc3ccc(C[n+]4ccc(N5CCCC5)cc4)cc3)cc2)cc1`, the IC50 with Plasmodium falciparum turned out to be 54 nM.
